Measurements published in publication PMC10443334 (Microbial Biotechnology, 2023).
Where a SMILES comes first, the peptide text is derived from it. Bridges are numbered along the chain shown (N, C = ends). [ ]: non-standard residue; d: D form. The star is where a group is joined. X1 = CC[C@H](C)CCCCC(=O)*; Dab = NCC[C@H](N)C(=O)O

What was measured:
[1] = system: THP-1 cells; experiment: LDH release and caspase 1 western blot after OMV stimulation; format: cell-based, human; details: Wed 50 μM pre-treatment for 2 h, OMVs 20 μg protein/mL
Procedure, shortened: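 PMA-differentiated (10 ng/mL, 48 h) THP-1 macrophages were pre-treated with DMSO or 50 μM Wed, then exposed to OMVs (20 μg protein/mL) for 4 h at 37°C, 5% CO2. OMVs came from 8 h LB culture supernatants, filtered, concentrated on 100-kDa filters and pelleted at 150,000 g for 3 h. LDH in media was read by kit as % of 0.1% Triton X-100 lysis; lysates were western blotted with chemiluminescent quantitation.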

[2] = system: BL21/pMCR-1; experiment: Time-killing kinetics; format: cell-based, E. coli; details: 16 μg/mL, 1 × 10^5 CFU/mL, IPTG, 37°C, agar plate dilution count
Procedure, shortened: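 Suspensions of IPTG-induced BL21/pMCR-1 (1 × 10^5 CFU/mL) were sub-cultured into tubes with IPTG, with or without test compound at 4 × MIC, at 37°C. Viable counts were taken by agar plate dilution at fixed time intervals. Data are mean ± SD from three independent experiments.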

[3] = system: BL21/pMCR-1; experiment: Microdilution MIC/MBC; format: cell-based, E. coli; details: MIC ratio BL21/pMCR-1 vs BL21/pEmpty
Procedure, shortened: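 Broth microdilution MIC/MBC followed CLSI. Strains were E. coli BL21 carrying pET28a-mcr-1 or empty pET28a, grown in LB (pH 7.2–7.4) with 50 μg/mL kanamycin. MCR-1 expression was induced with 0.5 mM IPTG at 37°C with shaking at 220 rpm.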

[4] = system: THP-1 cells; experiment: NF-κB activation western blot; format: cell-based, human; details: TAK242 1 μM (infection) or 100 nM (LPS) for 1 h
Procedure, shortened: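 THP-1 cells were differentiated with PMA (10 ng/mL, 48 h). For infection, cells got TAK242 1 μM for 1 h, then washed log-phase BL21/pEmpty or BL21/pMCR-1 at MOI 50 in serum-free medium with kanamycin and IPTG for 4 h. For LPS, cells got TAK242 100 nM for 1 h, then purified LPS (1 μg/mL) for 4 h. Cell extracts were western blotted and relative band levels quantified.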

With `COc1cc(O)c2c(c1)oc(=O)c1c3cc(O)c(O)cc3oc21` [Wed, wedelolactone] the “macrophage cell death and caspase-1 processing after OMV stimulation” value [1] was “markedly reduced”.
For `CC[C@H](C)CCCCC(=O)N[C@@H](CCN)C(=O)N[C@H](C(=O)N[C@@H](CCN)C(=O)N[C@H]1CCNC(=O)[C@H]([C@@H](C)O)NC(=O)[C@H](CCN)NC(=O)[C@H](CCN)NC(=O)[C@H](CC(C)C)NC(=O)[C@@H](Cc2ccccc2)NC(=O)[C@H](CCN)NC1=O)[C@@H](C)O` [polymyxin B, Polymyxin B sulphate] (X1-[Dab]T[Dab][Dab][Dab][dF]L[Dab][Dab]T; lactam 4-C (inferred); N-terminus assumed), the “time to eradicate all bacteria (time-kill kinetics)” value [2] was 4 h and the “increase of MIC against BL21/pMCR-1 compared to BL21/pEmpty” value [3] was 8 fold.
In the case of `CCOC(=O)C1=CCCC[C@H]1S(=O)(=O)Nc1ccc(F)cc1Cl` [TAK242, Resatorvid], the “p-P65 and p-IκB after infection or LPS stimulation” value [4] is reported as “inhibited”.
